This passage reports inhibition results from PubChem BioAssay.

The term inhibition denotes the relative decrease from the control value, in per cent.

The other results are listed elsewhere or left out. Calls of active or inactive are those of the source.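 Rule for the calls, unless noted: active = mean inhibition across four replicates of at least 40 percent at the single tested concentration; inactive = the rest.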

The target in test [1] is PEG-3 (UniProt Q6IN02). Kind of test: inhibition of PEG-3 promoter-driven reporter – cell-based, HeLa, luciferase, CREF/GAPDH counter-screen panel, dose response (AID 624167). Particulars: CREF/GAPDH counter-screens; HeLa PEG-Prom luciferase reporter, overnight, run 1, dose range 1, at 100 µM (top of the series) unless noted. For orientation: Counterscreens check selectivity or assay interference.

Test [2] deals with PEG-3 (UniProt Q6IN02). The test is described as above. Conditions: CREF/GAPDH counter-screens; HeLa PEG-Prom luciferase reporter, overnight, run 2, dose range 1, at 100 µM (top of the series) unless noted.
The nature of test [3]: NF-kB reporter suppression in CF airway cells – cell-based, GFP fluorescence, single concentration, confirmation (AID 602472; in the data active = inhibition above about 40%;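 note: stimulus PAF is a Pseudomonas aeruginosa filtrate and not platelet activating factor; plate controls were DMSO wells with stimulus for no effect and unstimulated DMSO wells for full effect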). Conditions: KKLEB CF airway cells, PAF-induced NF-kB-GFP fluorescence, overnight; at 5 µM; stronger effect = higher value. A digest of the protocol:
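Material – KKLEB NFkB-GFP reporter cells · Buffer or medium – medium with 2% FBS for cells, serum-free medium for stimulus · Incubation – 2 h pretreatment, overnight stimulation · Signal – reporter fluorescence (GFP) · Also added – Pseudomonas aeruginosa filtrate (PAF) as NFkB-activating stimulus · Doses – 5 µM single dose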

Test [4] can be described thus: HIF-2a driven luciferase blockers, single dose – luminescence, 786-0 RCC cells, confirmation (AID 651580). Conditions: HIF-2a luciferase reporter luminescence, overnight, at 18.8 µM, stronger effect = higher value. In general terms: Reporter assays use an easily measured gene product as a stand-in for the process of interest.
Test [5] in a line: HIF-1a luciferase reporter signal reduction – MiaPaCa-2 cells, single concentration, counter-screen for HIF-2a inhibitor project, confirmation (AID 651589;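 active = mean inhibition of the reporter signal across four replicates at the single tested dose of 50% or more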). Particulars: MiaPaCa-2 HIF-1a luciferase reporter, desferoxamine, overnight; at 18.8 µM; stronger effect = higher value.

Sequence of PEG-3 (Q6IN02 whole entry, looked up): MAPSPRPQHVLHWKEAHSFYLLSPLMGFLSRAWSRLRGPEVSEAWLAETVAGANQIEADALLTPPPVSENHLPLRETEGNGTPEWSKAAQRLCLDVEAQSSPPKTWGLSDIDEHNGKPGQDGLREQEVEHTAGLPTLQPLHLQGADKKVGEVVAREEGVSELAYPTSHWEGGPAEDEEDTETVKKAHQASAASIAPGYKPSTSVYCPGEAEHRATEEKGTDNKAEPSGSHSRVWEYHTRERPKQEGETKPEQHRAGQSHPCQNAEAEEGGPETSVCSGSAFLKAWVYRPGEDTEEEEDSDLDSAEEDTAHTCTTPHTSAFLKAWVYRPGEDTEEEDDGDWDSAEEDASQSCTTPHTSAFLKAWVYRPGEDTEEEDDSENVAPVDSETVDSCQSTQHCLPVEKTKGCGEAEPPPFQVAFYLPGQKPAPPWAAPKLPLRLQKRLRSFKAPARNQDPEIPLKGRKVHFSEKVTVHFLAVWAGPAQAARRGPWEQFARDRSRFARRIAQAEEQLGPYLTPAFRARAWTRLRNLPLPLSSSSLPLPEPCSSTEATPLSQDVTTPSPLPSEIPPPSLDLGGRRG

For `COC(=O)c1ccc(Nc2cc(C)nc3ccc(C)cc23)cc1`, the inhibition with PEG-3 [1] is 98.7%; with PEG-3 [2], 100%.
For `NCCc1c(-c2ccccc2)n(-c2ccccc2)c2ccccc12`, the inhibition with PEG-3 [1] came to 97.5%; with PEG-3 [2] it was 102%.
In the same order, the values of `CN(Cc1ccccc1)C(=O)c1ccc(Nc2nc(C(N)Cc3ccccc3)cs2)nc1` (configuration not stated) are 102% and 101%.
Regarding `CCOC(=O)C(=Cc1ccccc1)C(=O)c1ccccc1`, the inhibition in test [3] was -122% (inactive); in test [4] it was 97.2% (active); in test [5], 108% (active).
On to `NC1=NC[C@H](Cc2ccccc2)N1CCc1cc(C(F)(F)F)cc(C(F)(F)F)c1`, for which the inhibition with PEG-3 [1] and with PEG-3 [2] was 101% throughout.
As for `CCN(CC)CCNC(=O)c1ccc(NC(=O)c2cccc(S(=O)(=O)N(C)C3CCCCC3)c2)cc1`, the inhibition with PEG-3 [1] is 100%; with PEG-3 [2] it was 102%.
For the compound `CCC(=C(c1ccc(OC)cc1)c1ccc(OC)cc1)c1cn(CC(O)CN2CCN(C)CC2)c2ccccc12` (configuration not stated), the inhibition with PEG-3 [1] was 99.5%; with PEG-3 [2], 98.3%.
In the same order, the values of `COc1cc2c(cc1OC)CN(c1nc(-c3cccnc3)nc3ccccc13)CC2` are 95.5% and 99.1%.
On to `COc1cc(NC(=O)c2cccc(C)c2)ccc1NC(=O)c1cc2ccccc2o1`, for which the inhibition is 76.6% [run 1, dose range 1, at 50 µM] in the test with PEG-3 [1] and 94.6% [run 2, dose range 1, at 50 µM] with PEG-3 [2].
Consider `Cc1cc(/C=c2/sc3nc4ccccc4n3c2=O)c(C)n1-c1ccccn1`, for which the inhibition with PEG-3 [1] was found to be 84.1%; with PEG-3 [2], 84.5%.
Regarding `O=C(Nc1cccc(S(=O)(=O)N2CCOCC2)c1)c1ccc2c(=O)n3c(nc2c1)CCCCC3`, the results for the inhibition in the test with PEG-3 [1] and in the test with PEG-3 [2] were 96.5% and 98%, respectively.
The matching figures for `Cc1ccc(S(=O)(=O)CCSC(=N)N)cc1`: 101% and 93.6%.
In the same order, the values of `COc1ccc(-c2ccc3[nH]c4c(c3c2)CCN2C[C@@H]([C@H](C)O)[C@@H](N(C)C(=O)Nc3cc(Cl)cc(Cl)c3)C[C@@H]42)cc1` are 96.3% and 96.5%.
